Results reported in ChEMBL document CHEMBL5380804, “Discovery of 2-(3-Benzamidopropanamido)thiazole-5-carboxylate Inhibitors of the Kinesin HSET (KIFC1) and the Development of Cellular Target Engagement Probes” (J Med Chem, 2023).

Legend:
[1] = biological target: T1, Kinesin-like protein KIFC1 (Homo sapiens) (UniProt Q9BW19); test: Inhibition of N-terminal His-tagged full length recombinant human HSET assessed as inhibition of microtubule-stimulated ATPase activity incubated for 10 mins in presence of ultra-ATP by ADP-Glo kinase assay relative to control
T1 sequence (whole entry): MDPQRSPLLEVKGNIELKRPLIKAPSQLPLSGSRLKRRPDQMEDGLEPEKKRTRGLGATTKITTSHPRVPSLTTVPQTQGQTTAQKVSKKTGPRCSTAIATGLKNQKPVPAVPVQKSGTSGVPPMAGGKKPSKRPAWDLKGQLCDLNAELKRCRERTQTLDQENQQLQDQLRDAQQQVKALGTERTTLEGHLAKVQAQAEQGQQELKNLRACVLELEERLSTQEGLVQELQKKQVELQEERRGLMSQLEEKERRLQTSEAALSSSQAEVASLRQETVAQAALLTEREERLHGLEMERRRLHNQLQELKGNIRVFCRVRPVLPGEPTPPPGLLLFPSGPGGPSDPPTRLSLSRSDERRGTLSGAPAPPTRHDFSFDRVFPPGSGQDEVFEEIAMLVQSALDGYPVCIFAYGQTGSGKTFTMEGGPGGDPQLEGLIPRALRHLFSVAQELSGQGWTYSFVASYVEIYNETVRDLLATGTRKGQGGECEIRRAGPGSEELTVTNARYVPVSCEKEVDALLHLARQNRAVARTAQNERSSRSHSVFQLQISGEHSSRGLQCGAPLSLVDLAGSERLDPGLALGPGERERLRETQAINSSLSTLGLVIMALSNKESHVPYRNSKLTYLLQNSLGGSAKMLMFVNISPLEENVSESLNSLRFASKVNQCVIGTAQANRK

[2] = biological target: T1, Kinesin-like protein KIFC1 (Homo sapiens); test: Binding affinity to HSET in human DLD-1 with HSET knockout assessed as fold increase in signal at 3 uM incubated for 45 mins by Alexa-488 fluorophore staining immunofluorescence analysis; assay type: cell-based
Method in brief: (§1)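 DLD1 4N cells and CRISPR HSET-knockout DLD1 cells pretreated 2 h with 8 μM pro-TAME, then 45 min with 3 μM TCO click probe plus 8 μM MG-132 in DMEM/1% FBS. After washes, fixed in 4% PFA and reacted with 400 nM tetrazine-Cy5 for 10 min at room temperature. Stained for pericentrin, KIFC1 (Alexa-488) and DAPI; confocal 40× imaging; signal expressed relative to tetrazine-Cy5 alone.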

[3] = biological target: T1, Kinesin-like protein KIFC1 (Homo sapiens); test: Binding affinity to HSET in human DLD-1 assessed as fold increase in signal at 3 uM incubated for 45 mins by Alexa-488 fluorophore staining immunofluorescence analysis; assay type: cell-based; method in brief: as §1
[4] = biological target: T2, Kinesin-like protein KIFC1 (Homo sapiens, UniProt Q9BW19); test: Binding affinity to N-terminal His-tagged full length recombinant human HSET assessed as dissociation constant incubated for 3 hrs in presence of 70 ug/ml of microtubules by fluorescence polarization assay
T2 sequence (Q9BW19 whole entry): T1 sequence (whole entry)
Method in brief: (§2)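 Full-length human N-His HSET titrated from 2000 to 0.5 nM. Preincubated 10 min with paclitaxel-stabilized preformed microtubules or reconstitution buffer, then added to 2.5 nM sulfoCy5 probe. Buffer: 20 mM HEPES pH 7.5, 200 mM NaCl, 10 mM MgCl2, 1 mM TCEP, 0.1 mM Triton X-100, 5% glycerol.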

[5] = biological target: T2, Kinesin-like protein KIFC1; test: Binding affinity to N-terminal His-tagged full length recombinant human HSET assessed as dissociation constant incubated for 3 hrs in presence of 7 ug/ml of microtubules by fluorescence polarization assay; method in brief: as §2
[6] = biological target: T1, Kinesin-like protein KIFC1 (Homo sapiens); test: Displacement of CCT369834 probe from HSET in human DLD-1 cells assessed as decrease in localization of CCT369834 probe at 0.1 to 10 uM incubated for 45 mins by Alexa-488 fluorophore staining immunofluorescence analysis; assay type: cell-based; details: dose 0.1-10 µM
Method in brief: (§3)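 Target engagement in DLD1 4N cells, with HSET-knockout DLD1 as negative control. Cells pretreated 2 h with 8 μM pro-TAME, then given 3 μM TCO probe alone or with competitor plus 8 μM MG-132 in 1% FBS medium for 45 min. Washed, PFA-fixed, then 400 nM tetrazine-Cy5 for 10 min. Stained for pericentrin, KIFC1 and DAPI, followed by confocal 3D segmentation of mitotic poles. Cy5/KIFC1 pole intensity ratio, with KO signal subtracted, normalized to probe-alone control; n > 100 cells per replicate, two replicates per concentration.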

[7] = biological target: T1, Kinesin-like protein KIFC1 (Homo sapiens); test: Displacement of CCT369834 probe from HSET in human DLD-1 cells assessed as decrease in localization of CCT369834 probe at 0.1 to 10 uM incubated for 45 mins by DAPI staining immunofluorescence analysis; assay type: cell-based; details: dose 0.1-10 µM; method in brief: as §3
[8] = biological target: T1, Kinesin-like protein KIFC1 (Homo sapiens); test: Displacement of CCT369834 probe from HSET in human DLD-1 cells assessed as decrease in localization of CCT369834 probe at 0.1 to 10 uM incubated for 45 mins by TZ-Cy5 staining immunofluorescence analysis; assay type: cell-based; details: dose 0.1-10 µM; method in brief: as §3
[9] = biological target: T2, Kinesin-like protein KIFC1; test: Displacement of FP-Probe from N-terminal His-tagged full length recombinant human HSET incubated for 2 hrs by fluorescence polarization based competitive binding assay
Method in brief: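 Competitive FP assay with 400 nM full-length human N-His HSET and 2.5 nM sulfoCy5 probe in 20 mM HEPES pH 7.5, 200 mM NaCl, 10 mM MgCl2, 1 mM TCEP, 0.1 mM Triton X-100, 5% glycerol. 11-point compound series from 100 to 0.001 μM final.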

SMILES: CCOC(=O)c1sc(NC(=O)CCNC(=O)c2ccccc2)nc1C
- inhibition [1]: 47%

SMILES: CCCOC(=O)c1sc(NC(=O)C[C@H](CCCN(C)CC#CCNC(=O)O[C@@H]2CC/C=C/CCC2)NC(=O)c2cccc(-c3noc(C)n3)c2)nc1C
- fold change (FC) [2]: 7
- fold change (FC) [3]: 14

SMILES: CCCOC(=O)c1sc(NC(=O)C[C@H](CCCNC(=O)CCCCC[N+]2=C(/C=C/C=C/C=C3/N(C)c4ccc(S(=O)(=O)O)cc4C3(C)C)C(C)(C)c3cc(S(=O)(=O)O)ccc32)NC(=O)c2cccc(-c3noc(C)n3)c2)nc1C
- Kd [4]: 332 nM
- Kd [5]: 315 nM

SMILES: CCCOC(=O)c1sc(NC(=O)C[C@H](CCCN(C)C)NC(=O)c2cccc(-c3noc(C)n3)c2)nc1C
- Activity [6]: Dose-Dependent Effect
- Activity [7]: Dose-Dependent Effect
- Activity [8]: Dose-Dependent Effect

SMILES: CCOC(=O)c1sc(NC(=O)CCNC(=O)c2cccc(-c3noc(C)n3)c2)nc1C
- IC50 [9]: 109 nM

SMILES: CCOC(=O)c1sc(NC(=O)CCNC(=O)C2CCCC(C)C2)nc1C (stereo not given)
- inhibition [1]: 47%
